Measurements reported in ChEMBL document CHEMBL3616436, “Synthesis, cytotoxicity and antimicrobial activity of thiourea derivatives incorporating 3-(trifluoromethyl)phenyl moiety” (Eur J Med Chem, 2015).
Values after ≈ are worked out from the molar mass of the structure shown. Active and inactive are the calls of the source. The calls are words filed in the database; no cut-off is given here.

Tests used:
[1] = Cytotoxicity against human MT4 cells; assay type: cell-based
[2] = system: Vesicular stomatitis virus; assay: Antiviral activity against Vesicular stomatitis virus ATCC VR 1540 infected in African green monkey Vero 76 cells assessed as reduction of virus-plaque formation after 2 days by crystal violet staining; assay type: functional, organism-based; settings: ATCC VR 1540, Vero, 48 h
[3] = system: Human immunodeficiency virus 1; assay: Antiviral activity against HIV1 3B infected in human MT4 cells assessed as protection against virus-induced cytopathogenicity by MTT assay; assay type: functional, organism-based; settings: Human immunodeficiency virus 1, 3B
[4] = Cytotoxicity against bovine MDBK cells assessed as cell viability after 48 to 96 hrs by MTT assay; assay type: cell-based, Bos taurus; settings: cattle
[5] = Antiviral activity against Bovine viral diarrhea virus 1-NADL ATCC VR-534 infected in MDBK cells assessed as protection against virus-induced cytopathogenicity after 3 to 4 days by MTT assay; assay type: functional, cell-based; settings: Bovine viral diarrhea virus isolates and strains, ATCC VR-534, MDBK
In short: (§1)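 Cells seeded in 96-well plates (BHK 5x10^4, MDBK 3x10^4 cells/well), grown overnight to confluence, infected at m.o.i. 0.01 (BHK for Reo-1, MDBK for BVDV); serial compound dilutions in maintenance medium with 0.5% inactivated FBS added after 1 h; viability by MTT after 3–4 days at 37°C; EC50 for 50% protection by linear regression.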

[6] = Cytotoxicity against BHK cells assessed as cell viability after 48 to 96 hrs by MTT assay; assay type: cell-based, Mesocricetus auratus; settings: hamster
Yellow fever virus = assay: Antiviral activity against Yellow fever virus 17D infected in BHK cells assessed as protection against virus-induced cytopathogenicity after 3 to 4 days by MTT assay; assay type: functional, cell-based
[7] = system: Mammalian orthoreovirus 1; assay: Antiviral activity against Reovirus type-1 ATCC VR-214 infected in BHK cells assessed as protection against virus-induced cytopathogenicity after 3 to 4 days by MTT assay; assay type: functional, cell-based; settings: Mammalian orthoreovirus 1, ATCC VR-214, BHK; in short: as §1
[8] = Cytotoxicity against African green monkey Vero 76 cells assessed as cell viability after 48 to 96 hrs by crystal violet staining; assay type: cell-based; settings: chlorocebus sabaeus
Coxsackievirus B5 = assay: Antiviral activity against Human coxsackievirus B5 ATCC VR-29 infected in African green monkey Vero 76 cells assessed as reduction of virus-plaque formation after 3 days by crystal violet staining; assay type: functional, organism-based; settings: Enterovirus B, ATCC VR-29, Vero, 72 h
In short: (§2)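 Plaque reduction: Vero-76 at 2x10^5 cells/well grown to confluent monolayers, infected 2 h at 50–100 PFU/well; after removing unadsorbed virus, overlay of D-MEM, 1% inactivated FBS, 0.75% methylcellulose with or without serial compound dilutions; 3 days at 37°C, fixed and stained with crystal violet in 50% ethanol, plaques counted; EC50 by linear regression.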

Poliovirus 1 = assay: Antiviral activity against Poliovirus type 1 ATCC VR-1562 infected in African green monkey Vero 76 cells assessed as reduction of virus-plaque formation after 2 days by crystal violet staining; assay type: functional, organism-based; settings: Enterovirus C, ATCC VR-1562, Vero, 48 h
Vaccinia virus = assay: Antiviral activity against Human Vaccinia virus ATCC VR-1549 infected in African green monkey Vero 76 cells assessed as reduction of virus-plaque formation after 3 days by crystal violet staining; assay type: functional, organism-based; settings: Orthopoxvirus vaccinia, ATCC VR-1549, Vero, 72 h
Human alphaherpesvirus 1 = assay: Antiviral activity against Human herpesvirus 1 KOS ATCC VR-1493 infected in African green monkey Vero 76 cells assessed as reduction of virus-plaque formation after 3 days by crystal violet staining; assay type: functional, organism-based; settings: Human alphaherpesvirus 1, KOS ATCC VR1493, Vero, 72 h; in short: as §2
Escherichia coli [9] = assay: Antimicrobial activity against Escherichia coli ATCC 10538 after 18 hrs by twofold serial microdilution method; assay type: functional, organism-based
Escherichia coli [10] = assay: Antimicrobial activity against Escherichia coli ATCC 25922 after 18 hrs by twofold serial microdilution method; assay type: functional, organism-based
Escherichia coli [11] = assay: Antimicrobial activity against Escherichia coli NCTC 8196 after 18 hrs by twofold serial microdilution method; assay type: functional, organism-based
Pseudomonas aeruginosa [12] = assay: Antimicrobial activity against Pseudomonas aeruginosa ATCC 15442 after 18 hrs by twofold serial microdilution method; assay type: functional, organism-based
Pseudomonas aeruginosa [13] = assay: Antimicrobial activity against Pseudomonas aeruginosa NCTC 6749 after 18 hrs by twofold serial microdilution method; assay type: functional, organism-based
Pseudomonas aeruginosa [14] = assay: Antimicrobial activity against Pseudomonas aeruginosa ATCC 27863 after 18 hrs by twofold serial microdilution method; assay type: functional, organism-based
[15] = system: Bordetella bronchiseptica; assay: Antimicrobial activity against Bordetella bronchiseptica ATCC 4617 after 18 hrs by twofold serial microdilution method; assay type: functional, organism-based
Candida albicans [16] = assay: Antimicrobial activity against Candida albicans ATCC 10231 after 24 hrs by twofold serial microdilution method; assay type: functional, organism-based
Candida albicans [17] = assay: Antimicrobial activity against Candida albicans ATCC 90028 after 24 hrs by twofold serial microdilution method; assay type: functional, organism-based
Candida parapsilosis = assay: Antimicrobial activity against Candida parapsilosis ATCC 22019 after 24 hrs by twofold serial microdilution method; assay type: functional, organism-based
Staphylococcus aureus [18] = assay: Antimicrobial activity against Staphylococcus aureus NCTC 4163 at 400 ug after 18 hrs by disc-diffusion method; assay type: functional; settings: NCTC 4163, 18 h, read-out: IZ
In short: (§3)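 Disc diffusion on Mueller-Hinton II agar per CLSI; 9 mm paper discs loaded with 400 µg compound from DMSO solution, dried, placed on agar; growth inhibition zone diameter read after 18 h at 35°C.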

Staphylococcus aureus [19] = assay: Antimicrobial activity against Staphylococcus aureus ATCC 25923 at 400 ug after 18 hrs by disc-diffusion method; assay type: functional; settings: ATCC 25923, 18 h, read-out: IZ; in short: as §3
Staphylococcus aureus [20] = assay: Antimicrobial activity against Staphylococcus aureus ATCC 6538 at 400 ug after 18 hrs by disc-diffusion method; assay type: functional; settings: ATCC 6538, 18 h, read-out: IZ; in short: as §3
Staphylococcus aureus [21] = assay: Antimicrobial activity against Staphylococcus aureus ATCC 29213 at 400 ug after 18 hrs by disc-diffusion method; assay type: functional; settings: ATCC 29213, 18 h, read-out: IZ; in short: as §3
[22] = system: Staphylococcus epidermidis; assay: Antimicrobial activity against Staphylococcus epidermidis ATCC 12228 at 400 ug after 18 hrs by disc-diffusion method; assay type: functional; settings: ATCC 12228, 18 h, read-out: IZ; in short: as §3
[23] = system: Staphylococcus epidermidis; assay: Antimicrobial activity against Staphylococcus epidermidis ATCC 35984 at 400 ug after 18 hrs by disc-diffusion method; assay type: functional; settings: ATCC 35984, 18 h, read-out: IZ; in short: as §3
Bacillus subtilis = assay: Antimicrobial activity against Bacillus subtilis ATCC 6633 at 400 ug after 18 hrs by disc-diffusion method; assay type: functional; settings: ATCC 6633, 18 h, read-out: IZ; in short: as §3
Bacillus cereus = assay: Antimicrobial activity against Bacillus cereus ATCC 11778 at 400 ug after 18 hrs by disc-diffusion method; assay type: functional; settings: ATCC 11778, 18 h, read-out: IZ; in short: as §3
Enterococcus hirae = assay: Antimicrobial activity against Enterococcus hirae ATCC 10541 at 400 ug after 18 hrs by disc-diffusion method; assay type: functional; settings: ATCC 10541, 18 h, read-out: IZ; in short: as §3
Enterococcus faecalis = assay: Antimicrobial activity against Enterococcus faecalis ATCC 29212 at 400 ug after 18 hrs by disc-diffusion method; assay type: functional; settings: ATCC 29212, 18 h, read-out: IZ; in short: as §3
Micrococcus luteus [24] = assay: Antimicrobial activity against Micrococcus luteus ATCC 10240 at 400 ug after 18 hrs by disc-diffusion method; assay type: functional; settings: ATCC 10240, 18 h, read-out: IZ; in short: as §3
Micrococcus luteus [25] = assay: Antimicrobial activity against Micrococcus luteus ATCC 9341 at 400 ug after 18 hrs by disc-diffusion method; assay type: functional; settings: ATCC 9341, 18 h, read-out: IZ; in short: as §3
Proteus vulgaris = assay: Antimicrobial activity against Proteus vulgaris NCTC 4635 at 400 ug after 18 hrs by disc-diffusion method; assay type: functional; in short: as §3
Staphylococcus aureus [26] = assay: Antimicrobial activity against Staphylococcus aureus NCTC 4163 after 18 hrs by twofold serial microdilution method; assay type: functional; settings: NCTC 4163, 18 h
Staphylococcus aureus [27] = assay: Antimicrobial activity against Staphylococcus aureus ATCC 25923 after 18 hrs by twofold serial microdilution method; assay type: functional; settings: ATCC 25923, 18 h
Staphylococcus aureus [28] = assay: Antimicrobial activity against Staphylococcus aureus ATCC 6538 after 18 hrs by twofold serial microdilution method; assay type: functional; settings: ATCC 6538, 18 h
Staphylococcus aureus [29] = assay: Antimicrobial activity against Staphylococcus aureus ATCC 29213 after 18 hrs by twofold serial microdilution method; assay type: functional; settings: ATCC 29213, 18 h
[30] = system: Staphylococcus epidermidis; assay: Antimicrobial activity against Staphylococcus epidermidis ATCC 12228 after 18 hrs by twofold serial microdilution method; assay type: functional; settings: ATCC 12228, 18 h
[31] = system: Staphylococcus epidermidis; assay: Antimicrobial activity against Staphylococcus epidermidis ATCC 35984 after 18 hrs by twofold serial microdilution method; assay type: functional; settings: ATCC 35984, 18 h
[32] = system: Mycobacterium tuberculosis; assay: Antimycobacterial activity against Mycobacterium tuberculosis H37Rv ATCC 25618; assay type: functional
In short: (§4)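 Classical test-tube successive-dilution method in Youmans' modification of Proskauer and Beck liquid medium with 10% bovine serum. Inoculum came from 14-day cultures. DMSO stock was 10 mg/mL, diluted geometrically in medium. Tubes were incubated at 37 °C. Concentrations tested were 3.1, 6.2, 12.5, 25, 50 and 100 µg/ml. MIC is the minimum concentration inhibiting growth relative to compound-free tubes.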

[33] = system: Mycobacterium tuberculosis; assay: Antimycobacterial activity against drug-sensitive Mycobacterium tuberculosis Spec. 192; assay type: functional; in short: as §4

FC(F)(F)c1cccc(NC(=S)Nc2ccccc2Br)c1
CC50 [1]: 36 µM | EC50 [2]: > 50 µM | EC50 [3]: > 36 µM | CC50 [4]: > 100 µM | EC50 [5]: > 100 µM | CC50 [6]: 59 µM | EC50 (Yellow fever virus): > 59 µM | EC50 [7]: > 59 µM | CC50 [8]: 50 µM | EC50 (Coxsackievirus B5): > 50 µM | EC50 (Poliovirus 1): > 50 µM | EC50 (Vaccinia virus): > 50 µM | EC50 (Human alphaherpesvirus 1): > 50 µM | Activity (Escherichia coli [9]): inactive | Activity (Escherichia coli [10]): inactive | Activity (Escherichia coli [11]): inactive | Activity (Pseudomonas aeruginosa [12]): inactive | Activity (Pseudomonas aeruginosa [13]): inactive | Activity (Pseudomonas aeruginosa [14]): inactive | Activity [15]: inactive | Activity (Candida albicans [16]): inactive | Activity (Candida albicans [17]): inactive | Activity (Candida parapsilosis): inactive

FC(F)(F)c1cccc(NC(S)=NCCN2CCOCC2)c1
CC50 [1]: > 100 µM | EC50 [2]: > 100 µM | EC50 [3]: > 100 µM | CC50 [4]: > 100 µM | EC50 [5]: > 100 µM | CC50 [6]: > 100 µM | EC50 (Yellow fever virus): > 100 µM | EC50 [7]: > 100 µM | CC50 [8]: > 100 µM | EC50 (Coxsackievirus B5): > 100 µM | EC50 (Poliovirus 1): > 100 µM | EC50 (Vaccinia virus): > 100 µM | EC50 (Human alphaherpesvirus 1): > 100 µM | Activity (Escherichia coli [9]): inactive | Activity (Escherichia coli [10]): inactive | Activity (Escherichia coli [11]): inactive | Activity (Pseudomonas aeruginosa [12]): inactive | Activity (Pseudomonas aeruginosa [13]): inactive | Activity (Pseudomonas aeruginosa [14]): inactive | Activity [15]: inactive | Activity (Candida albicans [16]): inactive | Activity (Candida albicans [17]): inactive | Activity (Candida parapsilosis): inactive

FC(F)(F)c1cccc(NC(=S)NCc2ccco2)c1
CC50 [1]: 43 µM | EC50 [2]: > 50 µM | EC50 [3]: > 43 µM | CC50 [4]: > 100 µM | EC50 [5]: > 100 µM | CC50 [6]: 48 µM | EC50 (Yellow fever virus): > 48 µM | EC50 [7]: > 48 µM | CC50 [8]: 50 µM | EC50 (Coxsackievirus B5): > 50 µM | EC50 (Poliovirus 1): > 50 µM | EC50 (Vaccinia virus): > 50 µM | EC50 (Human alphaherpesvirus 1): > 50 µM | zone of inhibition at 400 µg/disc (Staphylococcus aureus [18]): 14 mm | zone of inhibition at 400 µg/disc (Staphylococcus aureus [19]): 14 mm | zone of inhibition at 400 µg/disc (Staphylococcus aureus [20]): 14 mm | zone of inhibition at 400 µg/disc (Staphylococcus aureus [21]): 19 mm | zone of inhibition at 400 µg/disc [22]: 12 mm | zone of inhibition at 400 µg/disc [23]: 13 mm | zone of inhibition at 400 µg/disc (Bacillus subtilis): 15 mm | zone of inhibition at 400 µg/disc (Bacillus cereus): 13 mm | zone of inhibition at 400 µg/disc (Enterococcus hirae): 13 mm | zone of inhibition at 400 µg/disc (Enterococcus faecalis): 0 mm | zone of inhibition at 400 µg/disc (Micrococcus luteus [24]): 13 mm | zone of inhibition at 400 µg/disc (Micrococcus luteus [25]): 13 mm | inhibition zone (IZ) (Proteus vulgaris): inactive | MIC (Staphylococcus aureus [26]): 256 µg/mL (≈ 852 µM) | MIC (Staphylococcus aureus [27]): 256 µg/mL (≈ 852 µM) | MIC (Staphylococcus aureus [28]): 256 µg/mL (≈ 852 µM) | MIC (Staphylococcus aureus [29]): 256 µg/mL (≈ 852 µM) | MIC [30]: 256 µg/mL (≈ 852 µM) | MIC [31]: 512 µg/mL (≈ 1700 µM) | MIC [32]: > 100 µg/mL | MIC [33]: > 100 µg/mL
